Data set [1] can be described thus: Solubility in alpha MEM. The class given is physicochemical. Summed up:
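Solubility (mM) in α-MEM with 5% fetal calf serum at ambient temperature, measured by HPLC.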

Data set [2] in a line: Partition coefficient at pH 7.4 by shake-flask method. The class given is physicochemical. The following applies: octanol/water. Summed up:
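Octanol-water partition coefficient by shake-flask at pH 7.4, reported with SEM.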

Data set [3] concerns V79. The data set is described as follows: Selectivity ratio of IC50 for V79 NTR-ve cells to IC50 for V79 NTRpuro cells. The format is functional, Cricetulus griseus.
The test system of data set [4] is EMT6. Briefly: Antitumor activity against mixed mouse EMT6/EMT6 NTRpuro cells injected in CD1 nude mouse assessed as cell kill at 1780 umol/kg, ip in DMSO after 18 hrs. The format is functional.
Data set [5] deals with WiDr. Briefly: Selectivity ratio of IC50 for WiDr NTR-ve cells to IC50 for WiDr NTRneo cells. The class given is functional, Homo sapiens.
Data set [6] has as its system V79. The data set is described as follows: Clonogenic survival of 97% V79 NTRoua cells in co-cultures with 3% V79 NTRpuro cells after 5 hrs by MCL assay. The format is functional, Cricetulus griseus. In outline:
(§1)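 Multicellular layer cocultures of 3% V79-NTRpuro activators and 97% V79oua NTR-ve targets (ouabain-resistant), exposed to prodrug for 5 h. MCLs were then trypsin-dissociated and plated in ouabain or puromycin selective media for clonogenic survival. C10 (10% survival) interpolated for activators and targets; AC/TC ratio derived. Mean with SEM or range over independent experiments.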

The test system of data set [7] is V79. The data set is described as follows: Clonogenic survival ratio of 3% V79 NTRpuro cells to 97% V79 NTRoua cells in co-culture. The format is functional, Cricetulus griseus. Summed up:
as §1

Data set [8] is described as follows: Toxicity in ip dosed CD1 nude mouse in DMSO. Particulars: in vivo. The class given is organism-based. In outline:
(§2)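 Maximum tolerated dose (MTD) determined in CD-1 nude mice after a single i.p. injection of prodrug, given in the vehicle named in each line.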

Data set [9] deals with V79. Briefly: Antiproliferative activity against chinese hamster V79 NTRpuro cells after 18 hrs. The following applies: Cricetulus griseus, V79, 18 h. The class given is functional, cell-based.
Data set [10] has as its system V79. Briefly: Clonogenic survival of 3% V79 NTRpuro cells in co-cultures with 97% V79 NTRoua after 5 hrs by MCL assay. The class given is functional, Cricetulus griseus. Summed up:
as §1

In data set [11] the test system is WiDr. Briefly: Antitumor activity against mixed human 10% WiDr NTRneo/ 90% WiDr tumor cells injected in CD1 nude mouse assessed as growth delay at 1780 umol/kg, ip in DMSO. The format is functional. In outline:
(§3)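 WiDr-NTRneo tumours (100% NTR+ve, or 1:9 NTR+ve:NTR-ve mixtures) in CD-1 nude mice, given a single i.p. dose at MTD. Read-out is median growth delay to 15 mm mean diameter, plus tumours not palpable 100 days after treatment. Aziridine given at 200 µmol/kg as positive control in every experiment.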

Data set [12] relates to EMT6. The data set is described as follows: Antiproliferative activity against mouse EMT6 NTRpuro cells after 18 hrs. The format is functional, cell-based. Particulars: EMT6, 18 h.
In data set [13] the test system is EMT6. Briefly: Selectivity ratio of IC50 for EMT6 NTR-ve cells to IC50 forEMT6 NTRpuro cells. The class given is functional, Mus musculus.
Data set [14] relates to V79. The data set is described as follows: Antiproliferative activity against chinese hamster wild-type V79 NTR-ve cells after 18 hrs. The format is functional, cell-based. The following applies: Cricetulus griseus, V79, 18 h.
The subject of data set [15] is WiDr. Briefly: Antiproliferative activity against human wild type WiDr NTR-ve cells after 18 hrs. The class given is functional, cell-based.
In data set [16] the test system is WiDr. Briefly: Antitumor activity against human 100% WiDr NTRneo tumor cells injected in CD1 nude mouse assessed as growth delay at 1780 umol/kg, ip in DMSO. The class given is functional. In outline: as §3
For data set [17], the system named is EMT6. Briefly: Antiproliferative activity against mouse wild type EMT6 NTR-ve cells after 18 hrs. The format is functional, cell-based. The following applies: EMT6, 18 h.
Data set [18] is described as follows: Antiproliferative activity against human wild type Skov3 NTR-ve cells after 18 hrs. The format is functional, cell-based.
Data set [19] relates to WiDr. The data set is described as follows: Antiproliferative activity against human WiDr NTRneo cells after 18 hrs. The format is functional, cell-based.
Data set [20] is described as follows: Selectivity ratio of IC50 for Skov3 NTR-ve cells to IC50 for Skov3 NTRneo cells. The format is functional, Homo sapiens.
Data set [21] relates to V79. The data set is described as follows: Clonogenic survival of V79 NTRoua cells after 5 hrs by MCL assay. The class given is functional, Cricetulus griseus.
Data set [22] is described as follows: Antiproliferative activity against human Skov3 NTRneo cells after 18 hrs. The class given is functional, cell-based. The following applies: SK-OV-3, 18 h.
Data set [23] is described as follows: Stability in alpha MEM at 37 degC after 24 hrs. The class given is physicochemical. The following applies: read-out: Stability. Summed up: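 Percent parent compound remaining, by HPLC, after holding in α-MEM with 5% fetal calf serum at 37 °C for 24 h.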
In data set [24] the test system is WiDr. Briefly: Antitumor activity against human 100% WiDr NTRneo tumor cells injected in CD1 nude mouse assessed as growth delay at 2000 umol/kg, ip in DMSO. The format is functional. In outline: (§4)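 WiDr tumors grown in CD-1 nude mice from stably NTR-transfected WiDr-NTRneo cells, either alone or mixed 1:9 with NTR-ve WiDr cells. Each mouse received a single i.p. dose. The read-out was median growth delay for tumors to reach an endpoint size of 15 mm mean diameter. Long-term controls were counted as tumors not palpable 100 days after treatment. The aziridine positive control was included in every experiment.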

Data set [25] deals with WiDr. The data set is described as follows: Antitumor activity against mixed human 10% WiDr NTRneo/ 90% WiDr tumor cells injected in CD1 nude mouse assessed as growth delay at 2000 umol/kg, ip in DMSO. The class given is functional. Summed up:
as §4

Data set [26] has as its system EMT6. The data set is described as follows: Antitumor activity against mixed mouse EMT6/EMT6 NTRpuro cells injected in CD1 nude mouse assessed as cell kill at 2000 umol/kg, ip in DMSO after 18 hrs. The class given is functional.
The subject of data set [27] is EMT6. The data set is described as follows: Antitumor activity against mixed mouse EMT6/EMT6 NTRpuro cells injected in CD1 nude mouse assessed as cell kill at 1000 umol/kg, ip in DMSO after 18 hrs. The class given is functional.
Data set [28] deals with WiDr. The data set is described as follows: Antitumor activity against mixed human 10% WiDr NTRneo/ 90% WiDr tumor cells injected in CD1 nude mouse assessed as growth delay at 1000 umol/kg, ip in DMSO. The class given is functional. Summed up: as §3
The test system of data set [29] is WiDr. The data set is described as follows: Antitumor activity against human 100% WiDr NTRneo tumor cells injected in CD1 nude mouse assessed as growth delay at 1000 umol/kg, ip in DMSO. The class given is functional. In outline:
as §3

A short description of data set [30]: Toxicity in ip dosed CD1 nude mouse in DMSO/PEG. The following applies: in vivo. The format is organism-based. Summed up: as §2
Data set [31] relates to EMT6. The data set is described as follows: Antitumor activity against mixed mouse EMT6/EMT6 NTRpuro cells injected in CD1 nude mouse assessed as cell kill at 133 umol/kg, ip in DMSO/PEG after 18 hrs. The format is functional.
The test system of data set [32] is WiDr. Briefly: Antitumor activity against human 100% WiDr NTRneo tumor cells injected in CD1 nude mouse assessed as growth delay at 133 umol/kg, ip in DMSO/PEG. The class given is functional. In outline:
as §3

Data set [33] relates to WiDr. Briefly: Antitumor activity against mixed human 10% WiDr NTRneo/ 90% WiDr tumor cells injected in CD1 nude mouse assessed as growth delay at 750 umol/kg, ip in DMSO. The class given is functional. In outline:
as §3

The structures appear in SMILES notation. Converted amounts (≈) assume the structure as drawn.

The record followed here is ChEMBL document CHEMBL1142960, “Synthesis and structure-activity relationships for 2,4-dinitrobenzamide-5-mustards as prodrugs for the Escherichia coli nfsB nitroreductase in gene therapy” (J Med Chem, 2007).

For orientation: solubility means the dissolved amount per volume that the medium holds. Read a low solubility as little dissolved substance. In general, logD refers to lipophilicity at a set pH, counting ionised and neutral species. By IC50 is commonly meant the concentration that gives 50% inhibition. Lower therefore signals higher potency.

In [1], `CS(=O)(=O)OCCN(CCBr)c1cc(C(N)=O)c([N+](=O)[O-])cc1[N+](=O)[O-]` yielded a solubility of 230 µM (≈ 105 µg/mL). This compound also came in with a logD in data set [2] of 0.49. For the same compound, the “Ratio IC50” value worked out at 1260 in data set [3], 387 in data set [5], 1510 in data set [13] and 715 in [20]. Besides, the LCK in data set [4] is on record as >3.61. Besides, the Activity in data set [6] was 10 µM; in data set [10], 2 µM; in [11], 26 days; in data set [16], >82 days; in data set [21], >250 µM. Further, in [7], the Ratio was 0.2. The compound also gave an MTD in data set [8] of 1780 µmol/kg. Also, the IC50 in data set [9] is 0.11 µM; in data set [12], 0.05 µM; in data set [14], 133 µM; in [15] it was 80 µM; in data set [17] it was 76 µM; in data set [18], 135 µM. For the same compound, the figures for the IC50 in data set [19] and in data set [22] were 0.22 µM and 0.19 µM, respectively. For the same compound, in data set [23], the remaining at 24 h is 71%.

Take `CS(=O)(=O)OCCN(CCOS(C)(=O)=O)c1cc(C(N)=O)c([N+](=O)[O-])cc1[N+](=O)[O-]`: in data set [2], the logD is -0.7. Moreover, the “Ratio IC50” value in data set [3] came out at 1200; in [5], 55; in data set [13] it was 755; in [20] it was 220. Moreover, the Activity was >82 days in data set [24]; 152 µM in [6]; 13 µM in [10]; 20 days in [25]; >300 µM in data set [21]. The MTD in [8] came out at 2000 µmol/kg. Besides, the IC50 came to 0.49 µM in data set [9]; 0.32 µM in [12]; 536 µM in data set [14]; 24 µM in [15]; 189 µM in [17]; 226 µM in data set [18]. Moreover, the results for the IC50 in data set [19] and in [22] were 0.67 µM and 1.2 µM, respectively. Further, the LCK in data set [26] is on record as >2.6.

Consider `CS(=O)(=O)OCCN(CCCl)c1cc(C(N)=O)c([N+](=O)[O-])cc1[N+](=O)[O-]`, for which the logD in data set [2] is 0.42. For the same compound, the “Ratio IC50” value in [3] turned out to be 1060; in [5], 442; in [13], 942; in [20], 697. Further, the Activity is 33 µM in [6]; 5.3 µM in data set [10]; 38 days in data set [28]; >1000 µM in [21]; >80 days in data set [29]. Besides, the Ratio in data set [7] worked out at 0.16. Further, the MTD in data set [8] is 1000 µmol/kg. Also, the IC50 in data set [9] was determined as 0.55 µM; in data set [12] it was 0.3 µM; in data set [14] it was 504 µM; in [15], 246 µM; in data set [17], 211 µM; in data set [18] it was 522 µM. Further, the IC50 in data set [19] came out at 0.7 µM; in data set [22] it was 0.78 µM. The LCK in data set [27] was >3.82.

Compound `CS(=O)(=O)c1cc([N+](=O)[O-])c(C(N)=O)cc1N(CCBr)CCBr` had a solubility in data set [1] of 70 µM (≈ 33.1 µg/mL). The logD in [2] is 1.02. Moreover, the “Ratio IC50” value in data set [3] came to 508; in [5], 74; in [13] it was 490; in [20], 265. In addition, the Activity is 16 µM in [6]; 5.5 µM in data set [10]; >83 days in [32]; >100 µM in data set [21]; 36 days in data set [33]. In addition, the MTD in [8] came to 750 µmol/kg; in data set [30], 133 µmol/kg. Also, the IC50 in [9] is 0.16 µM; in data set [12] it was 0.09 µM; in [14], 80 µM; in data set [15], 37 µM; in data set [17] it was 39 µM; in data set [18] it was 86 µM. In addition, the IC50 in data set [19] is 0.58 µM; in [22], 0.4 µM. Besides, the LCK in data set [31] is 2.24. Moreover, in [23], the remaining at 24 h is 63%.
